Paper PMC11447725 (ACS Omega, 2024)
“And” between values parts separate entries of the source, which are not always exact repeats. Equal entries are not always repeated. Where two headings read alike, the source gives them in different places.

Assays:
[1] = Pharmacokinetics of HHC in plasma after single oral administration in mice; type: in vivo; conditions: 40 mg/kg
Method in brief: (§1)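 Male mice (18–22 g, acclimatised 1 week) received a single 40 mg/kg dose, IP or by oral gavage, in 0.1% DMSO diluted in 1% hydroxyethyl cellulose (10 μL/g). Four mice per time point (predose, 5–30 min, 1, 2, 4, 8, 24 h) were bled from the left ventricle under anaesthesia into EDTA. Plasma underwent MTBE extraction with butylparaben IS, then negative-ESI LC-MS/MS MRM. Noncompartmental analysis.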

[2] = Pharmacokinetics of HHC in plasma after single IP administration in mice; type: in vivo; conditions: 40 mg/kg
Method in brief: as §1

[3] = Tissue distribution of HHC; type: in vivo, mice; conditions: male, mouse, ip, 40 mg/kg
Method in brief: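 Mice were dosed 40 mg/kg IP in 0.1% DMSO/1% hydroxyethyl cellulose, and liver, kidney and brain were removed at the plasma sampling times (n = 4; brain n = 3). Tissues were homogenised 1:10 (w/w) in PBS. Brain was extracted like plasma; kidney and liver received acetone precipitation before MTBE extraction with butylparaben IS. Negative-ESI LC-MS/MS MRM, calibrated at 5–500 ng/mL. Noncompartmental parameters.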

[4] = Stock solution stability at −30 ± 10 °C; type: physicochemical; conditions: for observed conc. after storage: stock solution in methanol, 22 days; for observed conc. after storage / accuracy after storage: n = 3; for time stable in stock solution / accuracy after storage: stock solution; for accuracy after storage: 22 days (text: 20 days), vs fresh
Method in brief: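 HHC and IS methanol stocks were diluted in methanol to 375 and 110 ng/mL (n = 3) and stored at −30 ± 10 °C for 22 days. Peak responses by LC-MS/MS were compared with freshly prepared stocks, and results were checked against nominal values (precision within 15%, accuracy within ±15%).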

[5] = Long-term stability of HHC in mice plasma at −30 ± 10 °C; type: in vitro ADME; conditions: 20 days; for accuracy after storage / observed conc. after storage: n = 3
Method in brief: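 Blank mouse plasma was spiked at 15 and 375 ng/mL (n = 3) and kept at −30 ± 10 °C for 20 days. Samples were then extracted with MTBE using butylparaben IS and quantified by LC-MS/MS against daily calibration curves. Results were compared with nominal values; acceptance was precision within 15% and accuracy within ±15%.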

[6] = pH 7.4; cited from earlier work
[7] = rats, cited from earlier work
[8] = mice, cited from earlier work
[9] = oral administration, rats; cited from earlier work
[10] = after intravenous curcumin 20 mg/kg

`COc1cc(CCC(=O)CC(O)CCc2ccc(O)c(OC)c2)ccc1O` (stereo not shown) [HHC, hexahydrocurcumin] showed an AUC(0-inf) ([1]; male, mouse, po) of 142 ng·h/mL, an AUC(0-t) ([1]; male, mouse, po) of 127 ng·h/mL and a Cmax ([1]; male, mouse, po) of 194 ± 43.5 ng/mL. It also gave an MRT inf ([1]; male, mouse, po) of 2.58 h, an MRT last ([1]; male, mouse, po) of 1.61 h and a half-life ([1]; male, mouse, po, T1/2, oral 40 mg/kg, mice, n = 4) of about 2.17 h. For the same compound, the Tmax ([1]; male, mouse, po, Tmax, oral 40 mg/kg, mice, n = 4) was about 0.25 h, the half-life ([1]; male, mouse, po, half-life, oral 40 mg/kg, mice) was about 2.17 h and the “percent relative bioavailability (AUC0–t oral / AUC0–t IP)” value ([1]; oral vs IP, mice) was 12.28%. The “Cmax after IP relative to oral administration” value ([2]; mice, IP vs oral) was 47.90 times and 47.9 times, the Cmax ([2]; male, mouse, ip) was 9300 ± 4290 ng/mL and the MRT inf ([2]; male, mouse, ip) was 0.875 h. The MRT last ([2]; male, mouse, ip) was 0.708 h, the half-life ([2]; male, mouse, ip, T1/2, IP 40 mg/kg, mice, n = 4) was about 1.52 h and the Tmax ([2]; male, mouse, ip, Tmax, IP 40 mg/kg, mice, n = 4) was about 5 min. The half-life ([2]; male, mouse, ip, half-life, IP 40 mg/kg, mice) was about 1.52 h, the AUC(0-inf) ([3]; brain) was 21.1 ng·h/mL and the AUC(0-t) ([3]; brain) was 18.7 ng·h/mL. The Cmax ([3]; brain) was 120 ± 54.1 ng/mL, the MRT inf ([3]; brain) was 2.04 h and the MRT last ([3]; brain) was 1.05 h. The Tmax ([3]; brain) was 5 min, the half-life ([3]; brain) was 1.77 ± 0.98 h and the Cmax ([3]; kidney) was 1700 ± 897 ng/mL. For the same compound, the MRT inf ([3]; kidney) was 1.94 h, the MRT last ([3]; kidney) was 1.6 h and the Tmax ([3]; kidney) was 6.3 min. For the same compound, the half-life ([3]; kidney) was 1.7 ± 0.623 h, the MRT inf ([3]; liver) was 2.67 h and the MRT last ([3]; liver) was 2.6 h. The Tmax ([3]; liver) was 5 min, the half-life ([3]; liver) was 1.74 ± 0.43 h and the “time stable in stock solution” value [4] was “at least 22 days”. The “observed conc. after storage” value ([4]; nominal 375.00 ng/mL) was 398.08 ± 1.45 ng/mL, the accuracy after storage [4] was 106.15% and the “stability in plasma samples” value [5] was “stable”. For the same compound, the accuracy after storage ([5]; HQC nominal 375.00 ng/mL) was 94.81%, the “observed conc. after storage” value ([5]; HQC nominal 375.00 ng/mL) was 355.53 ± 34.51 ng/mL and the accuracy after storage ([5]; LQC nominal 15.00 ng/mL) was 90.27%. For the same compound, the “observed conc. after storage” value ([5]; LQC nominal 15.00 ng/mL) was 13.54 ± 1.03 ng/mL and the “stability compared with curcumin” value [6] was “superior stability to curcumin”.

With `CCCCOC(=O)c1ccc(O)cc1` [IS, butylparaben, reference compound] the “time stable in stock solution” value [4] was “at least 22 days”, the “observed conc. after storage” value ([4]; nominal 110.10 ng/mL) was 112.08 ± 0.90 ng/mL and the accuracy after storage [4] was 101.80%.

In the case of `COc1cc(/C=C/C(=O)CC(=O)/C=C/c2ccc(O)c(OC)c2)ccc1O` [curcumin], the “elimination half-life (T1/2,β)” value ([7]; intravenous 10 mg/kg) is given as 0.742 ± 0.125 h, the Tmax ([7]; oral 500 mg/kg) is given as 0.695 ± 0.09 h and the “elimination half-life (T1/2,β)” value ([7]; oral 500 mg/kg) is given as 0.468 ± 0.0933 h. The oral bioavailability [7] was “approximately 1%”, the “AUC0–∞” value [8, 10] was 107.0 ± 18.3 mg·min/L and the “T1/2,z” value ([8]; intravenous curcumin 20 mg/kg, plasma) was 0.538 ± 0.18 h. The half-life [9] was 0.545 h.

For `COc1cc(/C=C/C(=O)CC(=O)CCc2ccc(O)c(OC)c2)ccc1O` [dihydrocurcumin], the “AUC0–∞” value [8, 10] is given as 6.0 ± 1.2 mg·min/L and the detection in kidneys [8, 10] is given as “present”.

In the case of `COc1cc(CCC(=O)CC(=O)CCc2ccc(O)c(OC)c2)ccc1O` [tetrahydrocurcumin], the “AUC0–∞” value [8, 10] is given as 12.0 ± 4.0 mg·min/L and the detection in liver [8, 10] is given as “detectable”.
